Measurements published in ChEMBL document CHEMBL3603751, “A new small molecule inhibitor of soluble guanylate cyclase” (Bioorg Med Chem, 2015).
The source made the active and inactive calls. The calls are words filed in the database; no cut-off is given here.

Legend:
Bos taurus = species: Bos taurus; test: Inhibition of bovine lung sGC using GTP as substrate assessed as inhibition of NO-stimulated cGMP formation at 100 uM preincubated with protein followed by NO addition measured after 2 mins by radioimmunoassay relative to control
How it was run: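 Purified bovine lung sGC (5 ng/ml) in 50 mM Tris, 0.3 mM MgCl, 100 μM EGTA, 0.045% BSA, 1000 units/mL SOD, pH 7.4, with 1 mM MgGTP at 37 °C. Compound (100 μM) added before DEA/NO (30 nM). Reaction ran 2 min, then aliquots were boiled in 50 mM Tris/4 mM EDTA. cGMP was quantified by [3H] radioimmunoassay.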

[1] = biological target: Soluble guanylate cyclase (Homo sapiens) (UniProt Q02153+O75343+P33402+Q02108); test: Binding affinity to human recombinant sGC catalytic subunit by surface plasmon resonance analysis; type: protein-complex assay
[2] = biological target: T1, Adenylate cyclase (Homo sapiens) (UniProt Q8NFM4+O60503+Q08828+P40145+O60266+O95622+O43306+Q08462+P51828); test: Inhibition of adenylyl cyclase (unknown origin); type: protein assay
[3] = biological target: T1, Adenylate cyclase (Homo sapiens); test: Inhibition of forskolin-stimulated adenylyl cyclase (unknown origin)
Rattus norvegicus = species: Rattus norvegicus; test: Inhibition of sGC in rat cerebellar slices assessed as inhibition of NMDA-induced cGMP production at 100 uM preincubated for 10 mins followed by phosphodiesterase inhibitor IBMX addition by radioimmunoassay
How it was run: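 Sagittal cerebellar slices 0.4 mm thick were cut from 10-day-old rats. Antagonists were added 10 min before IBMX (1 mM, 10 min preincubation). Slices were inactivated in boiling Tris–HCl (50 mM, pH 7.5) with EDTA (4 mM) and sonicated. Protein was measured by bicinchoninic acid and cGMP by radioimmunoassay.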

inhibition (Bos taurus)	SMILES	also measured
inactive	Nc1ccc2nc(Nc3ccc(O)cc3)c(Nc3ccc(O)cc3)nc2c1	
inactive	Oc1ccc(Nc2nc3ccc(Cl)cc3nc2Nc2ccc(O)cc2)cc1	
inactive	N#Cc1ccc2nc(Nc3cccc(O)c3)c(Nc3cccc(O)c3)nc2c1	
inactive	CC(=O)Nc1cccc(Nc2nc3ccc([N+](=O)[O-])cc3nc2Nc2cccc(NC(C)=O)c2)c1	
inactive	Oc1cccc(Nc2nc3ccc(Cl)cc3nc2Nc2cccc(O)c2)c1	

Continued, compound first:

SMILES	inhibition (Bos taurus)	also measured
CC(=O)Nc1ccc(Nc2nc3ccc([N+](=O)[O-])cc3nc2Nc2ccc(NC(C)=O)cc2)cc1	inactive	
COc1ccc(Nc2nc3ccc([N+](=O)[O-])cc3nc2Nc2ccc(OC)cc2)cc1	inactive	
CNC(=O)c1ccc2nc(Nc3cccc(O)c3)c(Nc3cccc(O)c3)nc2c1		RU [1]: 9.6
N#Cc1ccc2nc(Nc3ccc(O)cc3)c(Nc3ccc(O)cc3)nc2c1	inactive	
O=[N+]([O-])c1ccc2nc(Nc3ccc(F)cc3)c(Nc3ccc(F)cc3)nc2c1	inactive	
O=[N+]([O-])c1ccc2nc(Nc3ccc(O)cc3)c(Nc3ccc(O)cc3)nc2c1		inhibition [2]: inactive; inhibition [3]: inactive; inhibition (Rattus norvegicus): Active
